Experiments:
Type in all cases: functional
Klebsiella aerogenes [1] = assay: Inhibitory activity against p9- (derivative of ATCC )13048 strain(Enterobacter aerogenes) in the presence of Norfloxacin and fluoroquinolone at 16 ug/mL
Summary of the method: (§1)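 Checkerboard microtitration MIC with fluoroquinolone plus test compound against E. aerogenes ATCC 13048 or its p9 derivative carrying plasmid-borne E. coli marA. Bacteria were grown in Luria-Bertani or Mueller-Hinton broth at 37 °C, with 15 µg/mL tetracycline for p9. Wells were inoculated at 10^5 cells/mL and growth was scored visually after 18 h at 37 °C. Values are means of two independent experiments.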

Klebsiella aerogenes [2] = assay: Inhibitory activity against p9- (derivative of ATCC )13048 strain(Enterobacter aerogenes) in the presence of ciprofloxacin and fluoroquinolone at 16 ug/mL; summary of the method: as §1
Klebsiella aerogenes [3] = assay: Inhibitory activity against ATCC 13048 strain(Enterobacter aerogenes) in the presence of ciprofloxacin fluoroquinolone at 16 ug/mL; summary of the method: as §1
Klebsiella aerogenes [4] = assay: Inhibitory activity against ATCC 13048 strain(Enterobacter aerogenes) in the presence of Norfloxacin and fluoroquinolone at 16 ug/mL; summary of the method: as §1
Klebsiella aerogenes [5] = assay: Inhibitory activity against p9- (derivative of ATCC )13048 strain(Enterobacter aerogenes) in the presence of Norfloxacin and luoroquinolone at 16 ug/mL; summary of the method: as §1
Klebsiella aerogenes [6] = assay: Inhibitory activity against Enterobacter aerogenes-3 istrainn the presence of ciprofloxacin and fluoroquinolone at 128 ug/mL
Summary of the method: (§2)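 Compound ranged 8–128 µg/mL, combined with norfloxacin at 16–128 µg/mL or ciprofloxacin at 4–64 µg/mL (final). Cells were grown in LB or MH broth at 37 °C and wells inoculated at 10^5 cells/mL. After 18 h at 37 °C growth was read visually. Values are means of two independent experiments.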

Klebsiella aerogenes [7] = assay: Inhibitory activity against Enterobacter aerogenes-3 strain in the presence of Norfloxacin and fluoroquinolone at 128 ug/mL; summary of the method: as §2
Klebsiella aerogenes [8] = assay: Inhibitory activity against ATCC 13048 strain(Enterobacter aerogenes) in the presence of Norfloxacin and fluoroquinolone at a concentration of 16 ug/mL; summary of the method: as §1
Klebsiella aerogenes [9] = assay: Inhibitory activity against ATCC 13048 strain(Enterobacter aerogenes) in the presence of Norfloxacin and fluoroquinolone at 32 ug/mL; summary of the method: as §1
Klebsiella aerogenes [10] = assay: Inhibitory activity against Enterobacter aerogenes-3 strain in the presence of Norfloxacin and fluoroquinolone at 64 ug/mL; summary of the method: as §2
Klebsiella aerogenes [11] = assay: Inhibitory activity against Enterobacter aerogenes-3 istrainn the presence of ciprofloxacin and fluoroquinolone at 64 ug/mL; summary of the method: as §2
Klebsiella aerogenes [12] = assay: Inhibitory activity against ATCC 13048 strain(Enterobacter aerogenes) in the presence of ciprofloxacin fluoroquinolone at 32 ug/mL; summary of the method: as §1

| SMILES | MIC (Klebsiella aerogenes [1]) | MIC (Klebsiella aerogenes [2]) | MIC (Klebsiella aerogenes [3]) | MIC (Klebsiella aerogenes [4]) | MIC (Klebsiella aerogenes [5]) | MIC (Klebsiella aerogenes [6]) | MIC (Klebsiella aerogenes [7]) | MIC (Klebsiella aerogenes [8]) | MIC (Klebsiella aerogenes [9]) | MIC (Klebsiella aerogenes [10]) | MIC (Klebsiella aerogenes [11]) | MIC (Klebsiella aerogenes [12]) |
| --- | --- | --- | --- | --- | --- | --- | --- | --- | --- | --- | --- | --- |
| CCN(CC)CCSc1cc(C)nc2c(C)c3nc(C)cc(SCCN(CC)CC)c3cc12 | 1 µg/mL | 0.5 µg/mL | 0.025 µg/mL | 0.05 µg/mL |  |  |  |  |  |  |  |  |
| Cc1cc(OCCN(C(C)C)C(C)C)c2cc3c(OCCN(C(C)C)C(C)C)cc(C)nc3c(C)c2n1 |  | 0.5 µg/mL | 0.05 µg/mL | 0.05 µg/mL | 2 µg/mL |  |  |  |  |  |  |  |
| Cc1cc(OCCN2CCCCC2)c2cc3c(OCCN4CCCCC4)cc(C)nc3c(C)c2n1 | 1 µg/mL | 0.25 µg/mL | 0.025 µg/mL | 0.1 µg/mL |  | 32 µg/mL | 128 µg/mL |  |  |  |  |  |
| Cc1cc(OCCCN(C)C)c2cc3c(OCCCN(C)C)cc(C)nc3c(C)c2n1 | 1 µg/mL | 0.05 µg/mL | 0.025 µg/mL | 0.05 µg/mL |  | 32 µg/mL | 128 µg/mL |  |  |  |  |  |
| Cc1cc(OCCN(C)C)c2cc3c(OCCN(C)C)cc(C)nc3c(C)c2n1 | 1 µg/mL | 0.25 µg/mL | 0.025 µg/mL |  |  |  |  | 0.1 µg/mL |  |  |  |  |
| Cc1cc(OCCN2CCOCC2)c2cc3c(OCCN4CCOCC4)cc(C)nc3c(C)c2n1 | 2 µg/mL | 0.5 µg/mL | 0.025 µg/mL | 0.05 µg/mL |  |  |  |  |  |  |  |  |
| Cc1cc(SCCN(C)C)c2cc3c(SCCN(C)C)cc(C)nc3c(C)c2n1 | 0.25 µg/mL | 0.25 µg/mL | 0.025 µg/mL | 0.05 µg/mL |  | 4 µg/mL | 16 µg/mL |  | 0.25 µg/mL | 64 µg/mL | 8 µg/mL | 0.1 µg/mL |
| Cc1cc(SCCn2cccc2)c2cc3c(SCCn4cccc4)cc(C)nc3c(C)c2n1 | 0.5 µg/mL | 0.1 µg/mL | 0.025 µg/mL | 0.025 µg/mL |  |  |  |  |  |  |  |  |
| Cc1cc(SCCN2CCCCC2)c2cc3c(SCCN4CCCCC4)cc(C)nc3c(C)c2n1 | 2 µg/mL | 0.5 µg/mL | 0.025 µg/mL | 0.05 µg/mL |  |  |  |  |  |  |  |  |
| O=C(O)c1cn(C2CC2)c2cc(N3CCNCC3)c(F)cc2c1=O [CIPROFLOXACIN] | 32 µg/mL |  | 0.5 µg/mL | 0.025 µg/mL |  |  |  |  |  |  |  |  |
| CCn1cc(C(=O)O)c(=O)c2cc(F)c(N3CCNCC3)cc21 [NORFLOXACIN] | 128 µg/mL |  |  | 0.05 µg/mL |  |  |  |  |  |  |  |  |

From ChEMBL document CHEMBL1134275, “New pyridoquinoline derivatives as potential inhibitors of the fluoroquinolone efflux pump in resistant Enterobacter aerogenes strains” (2001)
